Results on six molecules are retold here after paper PMC5648609 (Xenobiotica; the fate of foreign compounds in biological …, 2017).

Series [1] deals with T1, hOCT2 (Homo sapiens, UniProt O15244).
T1 sequence (O15244 1-555): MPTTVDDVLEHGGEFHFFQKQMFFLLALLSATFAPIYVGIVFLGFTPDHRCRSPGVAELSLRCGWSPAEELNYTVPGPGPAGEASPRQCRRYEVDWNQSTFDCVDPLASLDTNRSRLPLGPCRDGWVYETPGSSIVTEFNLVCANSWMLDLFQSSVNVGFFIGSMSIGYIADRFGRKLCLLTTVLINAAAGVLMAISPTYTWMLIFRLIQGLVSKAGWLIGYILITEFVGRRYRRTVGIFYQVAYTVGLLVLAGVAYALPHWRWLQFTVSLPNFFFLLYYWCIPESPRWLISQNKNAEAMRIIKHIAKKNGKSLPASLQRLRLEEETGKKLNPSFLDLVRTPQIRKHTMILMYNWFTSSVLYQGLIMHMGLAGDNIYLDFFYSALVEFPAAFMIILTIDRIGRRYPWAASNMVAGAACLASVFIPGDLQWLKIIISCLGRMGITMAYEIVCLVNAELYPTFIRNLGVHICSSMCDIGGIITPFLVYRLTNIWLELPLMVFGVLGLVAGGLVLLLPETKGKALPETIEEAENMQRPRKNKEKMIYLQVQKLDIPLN
Nature of the series: ASP+-based fluorescence uptake inhibition assay, hOCT2. It counts as cell-based.

Series [2] has as its target T2, hOCT3 (Homo sapiens, UniProt O75751).
T2 sequence (O75751 1-556): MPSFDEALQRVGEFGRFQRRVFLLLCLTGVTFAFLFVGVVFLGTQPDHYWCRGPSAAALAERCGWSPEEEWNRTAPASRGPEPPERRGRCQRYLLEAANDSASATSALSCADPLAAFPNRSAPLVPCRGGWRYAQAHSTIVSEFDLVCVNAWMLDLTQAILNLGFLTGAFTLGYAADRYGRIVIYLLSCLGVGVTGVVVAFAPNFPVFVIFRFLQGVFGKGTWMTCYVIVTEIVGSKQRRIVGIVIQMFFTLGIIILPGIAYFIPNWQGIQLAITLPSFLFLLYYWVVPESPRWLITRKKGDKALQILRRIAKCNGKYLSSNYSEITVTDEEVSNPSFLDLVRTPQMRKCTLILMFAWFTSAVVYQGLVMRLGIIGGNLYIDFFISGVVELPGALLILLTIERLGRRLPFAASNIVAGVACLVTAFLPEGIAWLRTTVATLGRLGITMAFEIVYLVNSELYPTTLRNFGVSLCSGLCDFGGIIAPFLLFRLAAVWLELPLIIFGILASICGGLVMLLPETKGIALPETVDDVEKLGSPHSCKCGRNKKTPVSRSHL
Nature of the series: ASP+-based fluorescence uptake inhibition assay, hOCT3. It counts as cell-based.

The test system of series [3] is pcDNA5 (control) stably transfected HEK293 cells. The series is described as follows: MTT cytotoxicity assay, pcDNA5 control cells. Type of series: cell-based, human. The conditions noted are these: 72 h, vector control HEK293 cells, mean±SD of six experiments.
The subject of series [4] is hOCT3 stably transfected HEK293 cells. The series is described as follows: MTT cytotoxicity assay, hOCT3 cells. It counts as cell-based, human. The conditions noted are these: for TC50 OCT3: MTT, 72 h, hOCT3 HEK293 cells, mean±SD of six experiments; for Fold increase over pcDNA5 OCT3: ratio of TC50 pcDNA5 to TC50 hOCT3 cells.
The subject of series [5] is hOCT1-3 stably transfected HEK293 cells. The series is described as follows: MTT cytotoxicity assay, result stated across hOCT1-3 cells. The conditions noted are these: compared to vector-transfected HEK293 cells.
For series [6], the system named is hOCT2 stably transfected HEK293 cells. Nature of the series: MTT cytotoxicity assay, hOCT2 cells. It counts as cell-based, human. The conditions noted are these: for TC50 OCT2: MTT, 72 h, hOCT2 HEK293 cells, mean±SD of six experiments; for Fold increase over pcDNA5 OCT2: ratio of TC50 pcDNA5 to TC50 hOCT2 cells. A general note: Tetrazolium assays rely on reduction of a dye to a coloured formazan, in cell work by metabolically active cells.

Series [7] concerns the target T3, hOCT1 (Homo sapiens, UniProt O15245).
T3 sequence (O15245 1-554): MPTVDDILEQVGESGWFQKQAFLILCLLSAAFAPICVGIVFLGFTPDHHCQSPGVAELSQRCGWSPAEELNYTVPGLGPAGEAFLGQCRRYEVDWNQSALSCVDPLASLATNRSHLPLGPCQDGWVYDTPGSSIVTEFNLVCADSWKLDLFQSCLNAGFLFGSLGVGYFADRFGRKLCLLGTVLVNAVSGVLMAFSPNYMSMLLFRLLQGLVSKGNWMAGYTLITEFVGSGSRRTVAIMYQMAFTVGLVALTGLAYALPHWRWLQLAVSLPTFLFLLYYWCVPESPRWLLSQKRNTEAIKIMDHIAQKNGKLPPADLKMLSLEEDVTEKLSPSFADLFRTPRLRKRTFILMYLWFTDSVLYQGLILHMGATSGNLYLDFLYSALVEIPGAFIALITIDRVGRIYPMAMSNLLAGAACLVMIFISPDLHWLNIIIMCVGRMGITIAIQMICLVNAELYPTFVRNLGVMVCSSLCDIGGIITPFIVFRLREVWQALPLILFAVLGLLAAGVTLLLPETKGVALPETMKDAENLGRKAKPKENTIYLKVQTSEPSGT
The series is described as follows: ASP+-based fluorescence uptake inhibition assay, hOCT1. It counts as cell-based.

For series [8], the system named is hOCT1 stably transfected HEK293 cells. Nature of the series: MTT cytotoxicity assay, hOCT1 cells. It counts as cell-based, human. The conditions noted are these: for TC50 OCT1: MTT, 72 h, hOCT1 HEK293 cells, mean±SD of six experiments; for Fold increase over pcDNA5 OCT1: ratio of TC50 pcDNA5 to TC50 hOCT1 cells.
Series [9] addresses T2, hOCT3. Nature of the series: β-Carboline uptake assay. Type of series: in vitro ADME. The conditions noted are these: 1 μM substrate, 30 minutes. An outline of the steps: (§1)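 Flp-in HEK293 cells stably expressing the transporter, with empty pcDNA5/FRT vector cells as control, were grown overnight at 100 000 cells/well on poly-L-ornithine-coated plastic. Cells were washed twice with HBSS, acclimated for 10 min at 37 °C, then given 1 µM substrate in HBSS for 30 min. Uptake was stopped with three ice-cold HBSS washes. Cells were lysed in acetonitrile with internal standard, and drug was quantified by ESI-positive LC-MS/MS and normalized to total protein (BCA).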

Series [10] has as its target T3, hOCT1. The series is described as follows: β-Carboline uptake assay. It counts as in vitro ADME. The conditions noted are these: 1 μM substrate, 30 minutes. An outline of the steps: as §1
The conditions of series [11]: single ingestion of Ayahuasca, healthy volunteers; ref Riba et al., 2012; cited from earlier work.
The conditions of series [12]: human plasma; ref Ito et al., 2012; cited from earlier work.
In series [13] the target is T1, hOCT2. Particulars: read-out: Ki for hOCT2; hOCT2 expressed in HEK293 cells; ref Ito et al., 2012; cited from earlier work.

Marks after values point to notes of the source that are not given here.

Consider `Cn1c2c(c3ccccc31)CC[N+](C)=C2.[I-]` [2,9-dimethyl-4,9-dihydro-3Hβ-carbolin-2-ium, iodide], for which half-maximal inhibition on hOCT2 [1] (IC50) required 0.524 ± 0.088 µM. Besides, at hOCT3 [2], the IC50 (commonly the concentration that inhibits the measured activity by half) was found to be 7.3 ± 0.5 µM. In addition, the “TC50 pcDNA5” value in series [3] was determined as 127 ± 18 µM. Moreover, in series [4], the “TC50 OCT3” value worked out at 80.6 ± 7.2 µM and the “Fold increase over pcDNA5 OCT3” value came to 1.6 fold. In addition, the “Effect of hOCT1-3 expression on cytotoxicity (in words)” value (“Effect of hOCT1-3 expression” for short) in series [5] was “no significant effect”. For the same molecule, in [6], the “TC50 OCT2” value amounted to 117 ± 22 µM and the “Fold increase over pcDNA5 OCT2” value was determined as 1.1 fold. The molecule also showed an IC50 against hOCT1 [7] of 40.4 ± 2.4 µM. In [8], the “TC50 OCT1” value was determined as 119 ± 33 µM and the “Fold increase over pcDNA5 OCT1” value is given as 1.1 fold.

Regarding `COc1ccc2c3c([nH]c2c1)C(C)=NCC3` [Harmaline, 4,9-dihydro-7-methoxy-1-methyl-3H-pyrido[3,4-b] indole], the “Accumulation in hOCT3 transfected cells relative to vector cells” value at hOCT3 [9] was ~ 2 fold. Besides, the “Accumulation in hOCT1 transfected cells relative to vector cells” value at hOCT1 [10] is given as ~ 2 fold. Further, it took 4.76 ± 0.46 µM to reach half-maximal inhibition on hOCT3 [2] (IC50). In addition, in [3], the “TC50 pcDNA5” value turned out to be 23.0 ± 3.6 µM. Moreover, the “Plasma concentration after Ayahuasca” value in [11] is recorded as “mid to high nanomolar range”. For the same molecule, in series [4], the “TC50 OCT3” value came out at 33.1 ± 8.2 µM and the “Fold increase over pcDNA5 OCT3” value was 0.69 fold. For the same molecule, the “Effect of hOCT1-3 expression” value in series [5] was “no significant effect”. Moreover, in series [6], the “TC50 OCT2” value came out at 35.5 ± 3.8 µM and the “Fold increase over pcDNA5 OCT2” value turned out to be 0.65 fold. Moreover, the IC50 against hOCT1 [7] is 27.6 ± 3.8 µM. In series [8], the “TC50 OCT1” value is 23.0 ± 5.1 µM and the “Fold increase over pcDNA5 OCT1” value came to 1.0 fold.

With `COc1ccc2c(c1)[nH]c1c(C)nccc12` [Harmine, 7-methoxy-1-methyl-9H-pyrido[3,4-b] indole], the IC50 against hOCT3 [2] came out at 17.7 ± 1 µM; on hOCT1 [7], 23.1 ± 2.8 µM. Further, in series [3], the “TC50 pcDNA5” value came to 2.87 ± 0.47 µM. Besides, in [4], the “TC50 OCT3” value is 2.81 ± 0.23 µM. Besides, in series [5], the “Effect of hOCT1-3 expression” value is “no significant effect”. The “TC50 OCT2” value in series [6] is 3.01 ± 0.41 µM. Also, the “TC50 OCT1” value in series [8] was 2.55 ± 0.26 µM.

As to `C[n+]1ccc(-c2ccccc2)cc1` [MPP+, 1-methyl-4-phenylpyridinium], in series [3], the “TC50 pcDNA5” value amounted to 63.6 ± 12.7 µM. Also, in series [4], the “TC50 OCT3” value is on record as 5.86±0.68 ^a μM and the “Fold increase over pcDNA5 OCT3” value is reported as 10.9 fold. Moreover, in series [6], the “TC50 OCT2” value is on record as 7.16±0.75 ^a μM and the “Fold increase over pcDNA5 OCT2” value was 8.9 fold. Moreover, in series [8], the “TC50 OCT1” value is 3.88±0.38 ^a μM and the “Fold increase over pcDNA5 OCT1” value worked out at 16.4 fold.

At hOCT3 [2], `C[n+]1ccc2c(c1)[nH]c1ccccc12.[I-]` [Norharmanium, 2-methyl-9H-β-carboline-2-ium, iodide] came in with an IC50 of 13.1 ± 0.1 µM. Besides, the “TC50 pcDNA5” value in series [3] stood at 119 ± 18 µM. In addition, in series [4], the “TC50 OCT3” value is given as 10.8±1.4 ^a μM and the “Fold increase over pcDNA5 OCT3” value came out at 11.0 fold. Moreover, the “Effect of hOCT1-3 expression” value in [5] is “greatly increased toxicity”. Also, in [6], the “TC50 OCT2” value was 13.4±2.4 ^a μM and the “Fold increase over pcDNA5 OCT2” value stood at 8.9 fold. The IC50 on hOCT1 [7] came to 70.5 ± 6.6 µM. Besides, in [8], the “TC50 OCT1” value is reported as 9.05±2.54 ^a μM and the “Fold increase over pcDNA5 OCT1” value was 13.1 fold.

As to `CN/C(=N/CCSCc1nc[nH]c1C)NC#N` [cimetidine], in [12], the “Clinically encountered concentrations in plasma” value is 2.0 to 3.6 µM. Besides, at hOCT2 [13], the Ki – broadly, the equilibrium dissociation constant of an inhibitor or competing ligand from its target – was 95 to 146 µM.
